The text below walks through data of article PMC4633329 (Chemistry and physics of lipids, 2015).

Data set [1] has as its target MbCN. To be noted: read-out: MbCN-PA Kd; ref [47]; [48]; cited from earlier work.
A further data set concerns deoxy Mb. To be noted: ref [47]; [48]; cited from earlier work.
Another data set has as its target MbCO. Conditions: read-out: MbCO-PA Kd; ref [47]; [48]; cited from earlier work.
The test system of data set [2] is Mb. Conditions: 25:1 ratio of SDS to Mb; ref [50]; cited from earlier work.
The nature of data set [3]: OA solubility from NMR visible EFG. It counts as physicochemical.
The conditions of data set [4]: in the cell, cited from earlier work.
Another data set deals with FABP. To be noted: read-out: Dissociation Constant KFABP; flux model input; ref [15]; [45]; cited from earlier work.
Data set [5] concerns the target Mb (Equus caballus, UniProt P68082). The data set is described as follows: Optical spectra. On the set-up: species or system horse.
The conditions of data set [6]: cited from earlier work.
Data set [7] has as its target MbCN (Equus caballus, UniProt P68082). The data set can be described thus: 1H NMR titration of MbCN with OA. It counts as binding, horse. Put shortly:
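Horse metMb converted to MbCN with 5-fold excess KCN in 30mM Tris, 1mM EDTA, pH 7.4. OA stock (10 or 100mM, pH 8.5, 65°C) added to 0.2-0.8 mM MbCN at 35°C (OA:Mb up to 60:1). 1H NMR at 600 MHz, 35°C, Watergate, 10% D2O, TSP reference. Heme methyl intensity loss fitted to a specific plus non-specific 2-site model by Marquardt-Levenberg regression.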

Data set [8] in a line: pK of OA by NMR pH titration. To be noted: 0.8 mM OA, 35 °C, 1H NMR, referenced to peak position at pH 12.14. It counts as physicochemical.

In brackets after ≈: the same amount, converted by molar mass. Several values for one entry are separate records, joined by “and”; a condition that tells them apart may be missing. Equal entries are not always repeated. Where two headings read alike, the source gives them in different places.

Chain of Mb (Equus caballus, UniProt P68082) (P68082 whole entry): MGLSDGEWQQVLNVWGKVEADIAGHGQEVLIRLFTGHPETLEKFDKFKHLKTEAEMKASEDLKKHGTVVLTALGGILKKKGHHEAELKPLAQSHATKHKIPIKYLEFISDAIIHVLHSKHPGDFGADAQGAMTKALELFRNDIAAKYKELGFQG
Chain of MbCN (Equus caballus, UniProt P68082) (P68082 whole entry): as above

As to `CCCCCCCCCCCCCCCC(=O)O` [PA, palmitate], the Kd on MbCN [1] is 43 µM; at MbCO, 39 to 48 µM. For the same molecule, in the data set with deoxy Mb, the “PA interaction with deoxy Mb” value is reported as “does not interact specifically or non-specifically”.

Turning to `CCCCCCCCCCCCOS(=O)(=O)[O-].[Na+]` [SDS, sodium dodecyl sulfate], in the data set with Mb [2], the “loss of Soret band signal intensity” value is 25%.

One may read the Solubility as how much of the substance goes into solution per volume. Consider `CCCCCCCC/C=C\CCCCCCCC(=O)O` [OA, oleic acid], for which the Solubility in [3] (0.8mM MbCN in Tris, pH 7.4 35°C, 0.0904g/100g total OA added) is 7.03×10^−2 g/100g; in [3] (10.8mM MbCN in phosphate, pH 7.4 35°C, 0.0904g/100g total OA added), 6.59×10^−2 g/100g; in data set [3] (30 mM Tris buffer, 35 °C, pH 7.4, aqueous buffer, kinetic from dmso stock) it was 1430 µM (≈ 404 µg/mL); in data set [3] (30 mM Tris buffer, 35 °C, pH 12, aqueous buffer, kinetic from dmso stock) it was 2990 µM (≈ 845 µg/mL); in [3] (30 mM Tris buffer, pH 7.4 35°C, 0.0904g/100g total OA added), 4.04×10^−2 g/100g; in data set [3] (30 mM Tris buffer, pH 12 35°C, 0.0904g/100g total OA added) it was 8.45×10^−2 g/100g. In addition, the Solubility in data set [3] (100 mM phosphate buffer, 35 °C, pH 7.4, aqueous buffer, kinetic from dmso stock) was 1260 µM (≈ 356 µg/mL); in data set [3] (100 mM phosphate buffer, pH 7.4 35°C, 0.0904g/100g total OA added), 3.56×10^−2 g/100g; in data set [6] (66 mM phosphate buffer, pH 7.4 at 37°C, ref [53], listed as Oleate), 1.00×10^−6 M and 2.83×10^−5 g/100g; in [6] (0.2 M HEPES, pH 7.4 at 37°C, ref [46], listed as Oleate), 6.00×10^−6 M and 1.70×10^−4 g/100g; in [6] (95% of ethanol at 20°C, ref [22]), “∞”; in data set [6] (Acetone at 20°C, ref [22]), “∞”. Moreover, the Solubility result in [6] (Benzene at 20°C, ref [22]) is listed as “∞”. Further, the “Diffusion Constant, Fatty acid (DOA)” value in data set [4] (highest reported value, ref [52]) was 4.6 × 10^−6 cm^2s^−1. In addition, the Kd on FABP is 0.014 µM; at MbCN [7] (Dissociation Constant KMb2 (non-specific binding), 2-site model, high OA:Mb) it was 37000 µM; at MbCN [7] (apparent Kd (Kd1, KMb1), specific OA binding to MbCN, heme 8-CH3 signal loss, OA:Mb < 2:1, pH 7.4, 35 °C) it was 45 µM. In addition, at Mb [5] (OA:Mb of 5:1 to 50:1), the “hemichrome formation in optical spectra” value is reported as “do not detect any signs of hemichrome formation”. Besides, the “reduction in Soret band intensity” value was 5% on Mb [5] (OA:Mb of 50:1) and less than 5% on Mb [5] (OA:Mb ratios 20:1 to 50:1). For the same molecule, the Soret band position at Mb [5] (OA:Mb of 50:1, shifts from 422) is listed as 420 nm; on Mb [5] (OA:Mb ratios 20:1 to 50:1, 422 nm without OA) it was 420 nm. The “perturbation of Mb Soret band at 422 nm” value on Mb [5] (OA:Mb ratio up to 5:1) is recorded as “no significant perturbation”. The “metMb signal in optical spectra” value on Mb [5] (OA:Mb up to 50:1) is given as “no detectable metMb signal”. Besides, in data set [8], the “pK from peak B” value is recorded as 8.22. Further, the “pK from peak D” value in [8] turned out to be 8.07.

B1: Mb: myoglobin; solutions prepared from lyophilized horse heart protein (protein, UniProt P68082 2-154, looked up)
Myoglobin: GLSDGEWQQVLNVWGKVEADIAGHGQEVLIRLFTGHPETLEKFDKFKHLKTEAEMKASEDLKKHGTVVLTALGGILKKKGHHEAELKPLAQSHATKHKIPIKYLEFISDAIIHVLHSKHPGDFGADAQGAMTKALELFRNDIAAKYKELGFQG
In the case of B1, the “Diffusion Constant, Myoglobin (DMb)” value in [4] (ref [34]) is 7.85 × 10^−7 cm^2s^−1.
